GPR7 antagonist: GPR7 receptor antagonists, primary screen, cell-based, fluorescence, single concentration. GPR7-expressing cells, fluorescence antagonist assay. inhibition, % at 4.4 µM. 290,000 tested, 1.1% active; in the data active = inhibition above about 16%, passing the limit was not always enough;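 also: cells stimulated with the agonist NPW; 0% = agonist with vehicle and 100% = vehicle without agonist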
OX1R antag-1: antagonists of human orexin 1 receptor (OX1R). OX1R-expressing cells, FRET antagonist read-out. inhibition, % at 6.6 µM. 330,000 tested, 1.8% active. AID 485270, 2010; in the data active = inhibition mostly above about 38%, no sharp cut-off; inactive = mostly below about 40%;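 also: 0% = agonist challenge alone and 100% = reference antagonist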
Target sequence (O43613 whole entry, looked up): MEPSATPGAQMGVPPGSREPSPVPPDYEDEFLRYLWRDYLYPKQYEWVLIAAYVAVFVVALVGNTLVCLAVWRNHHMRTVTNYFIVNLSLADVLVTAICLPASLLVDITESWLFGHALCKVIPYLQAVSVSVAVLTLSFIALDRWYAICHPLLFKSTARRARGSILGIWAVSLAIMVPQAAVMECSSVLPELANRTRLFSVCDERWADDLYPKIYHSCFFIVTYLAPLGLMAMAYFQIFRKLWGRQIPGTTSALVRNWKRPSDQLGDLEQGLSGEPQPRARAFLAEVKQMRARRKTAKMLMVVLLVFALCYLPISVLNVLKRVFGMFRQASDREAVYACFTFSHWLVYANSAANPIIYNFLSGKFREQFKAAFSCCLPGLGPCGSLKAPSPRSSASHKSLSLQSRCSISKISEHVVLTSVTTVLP
OX1R antag-2: OX1R (HCRTR1) antagonists, primary screen, fluorescence, CHO/OX1R cells, Fluo-8 calcium, orexin A. Orexin/Hypocretin receptor type 1 (Homo sapiens), O43613. Fluo-8 calcium fluorescence. inhibition, % at 5 µM. 330,000 tested, 0.43% active. AID 434989, 2010;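 active = inhibition above its plate's threshold, mean inhibition of all tested compounds on the plate plus 3 SD, cut at about 37% in these data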;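 also: 0% = orexin A challenge wells and 100% = SB-334867-A antagonist wells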
TAAR1 agonist: human TAAR1 agonists, primary screen, Fluo-8 calcium fluorescence, CHO RD-HGA16 cells; Trace amine-associated receptor 1 (Homo sapiens), Q96RJ0; vehicle wells 0%, saturating PEA agonist 100%; activation, % at 3 µM; 360,000 tested, 0.99% active; AID 624467, 2012;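 active = activation above the mean activation of all test compounds in the run plus 3 SD, cut at about 38% in these data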
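System: CHO-derived RD-HGA16 cells with stable Gα16 and human TAAR1 / Times: 17-24 h plating, Fluo-8 75 min 37 °C, 30 min RT / Technique: calcium-sensitive Fluo-8 signal, excitation 470-495, emission 515-575 nm / Measure: % activation relative to PEA EC100 response / Benchmarks: DMSO and PEA EC100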
CHO parental Ca: ATP-evoked calcium signal inhibitors, parental CHO, primary screen, counter-screen for OX1R antagonist project, cell-based, fluorescence, Fluo-8 calcium dye; parental CHO-K1, ATP-induced calcium, Fluo-8 fluorescence; inhibition, % at 5.6 µM; 330,000 tested, 0.63% active;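 active = inhibition above that plate's mean sample inhibition plus 3 SD, cut at about 26% in these data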;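 also: 0% = ATP-challenged DMSO wells and 100% = DMSO wells without ATP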
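Assay system: untransfected parental CHO cell line. Also added: ATP agonist challenge. Dosing: one dose, 5.6 µM nominal. Measured by: Fluo-8 fluorescence. Read-out: % inhibition. Benchmarks: ATP wells versus no-ATP DMSO wells. Repeats: no replicates.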
TAAR1 antagonist: human TAAR1 antagonists, primary screen, Fluo-8 calcium fluorescence, CHO RD-HGA16 cells. Trace amine-associated receptor 1 (Homo sapiens), Q96RJ0. antagonist. inhibition, % at 3 µM. 360,000 tested, 1.5% active. AID 624466, 2012;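 active = inhibition above a per-plate cutoff, the mean inhibition of test compounds on that plate plus 3 SD, cut at about 49% in these data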;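 also: 0% = DMSO plus EC80 beta-PEA response and 100% = DMSO alone without agonist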
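Assay system: RD-HGA16 CHO cells with stable hTAAR1 and Gα16 / Reagent: EC80 β-phenethylamine stimulus / Doses: 3 µM, single point / Timing: dye loading 75 min at 37 °C, then 30 min room temperature / Measured by: Fluo-8 intracellular calcium dye fluorescence, real-time kinetic reads / Controls: vehicle wells and EC80 agonist wells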
OX1R HTRF conf: OX1R (HCRTR1) antagonists, confirmation, cell-based, HTRF | shares compounds with OX1R antag-1 | OX1R-expressing cells, HTRF antagonist assay | inhibition, % at 6.6 µM | 1,800 tested, 49% active; in the data active = inhibition above about 55%;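 also: CHO cells expressing OX1R stimulated with orexin A at about EC80; 0% = agonist challenge alone and 100% = reference antagonist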
CHO-K1 HTRF cnt: signal inhibition in parental CHO-K1 cells, counter-screen for OX1R antagonist project, cell-based, HTRF | shares compounds with OX1R antag-1 | HTRF counterscreen | inhibition, % at 6.6 µM | 1,800 tested, 48% active | AID 493232, 2011; in the data active = inhibition above about 17%;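 also: 0% = agonist challenge with vehicle and 100% = vehicle alone without agonist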
* hit, by the source's call. A selection: hits, their analogues and other compounds. The true share with any hit is near 4.5%.

Results for CCOC(=O)c1c(NC(=O)Nc2ccccc2)sc(C)c1C ?
GPR7 antagonist: 0; OX1R antag-1: 36; OX1R antag-2: -49; TAAR1 agonist: 8; CHO parental Ca: -29; TAAR1 antagonist: 28

What do the screens show for `Cc1cc(C)cc(NC(=O)c2cccc(N3C(=O)C4C5C=CC(C5)C4C3=O)c2)c1` (stereo not drawn)?
GPR7 antagonist: -10; TAAR1 agonist: 0; TAAR1 antagonist: -23

What do the screens show for `Cc1cc(=O)oc2cc(Oc3ccc([N+](=O)[O-])cc3[N+](=O)[O-])ccc12`?
GPR7 antagonist: -8; OX1R antag-1: 89*; OX1R antag-2: -11; TAAR1 agonist: -1; CHO parental Ca: -2; TAAR1 antagonist: 10; OX1R HTRF conf: 59*; CHO-K1 HTRF cnt: 71*

What do the screens show for `O=C1CN(S(=O)(=O)c2ccc([N+](=O)[O-])cc2)CC(=O)N1`?
GPR7 antagonist: -3; OX1R antag-1: 77*; OX1R antag-2: -7; TAAR1 agonist: 1; CHO parental Ca: -8; TAAR1 antagonist: -1; OX1R HTRF conf: 40; CHO-K1 HTRF cnt: 66*

What do the screens show for `COc1ccc(N(C)C(=O)CCS(=O)(=O)c2cccc3nonc23)cc1`?
GPR7 antagonist: 3; OX1R antag-1: 117*; OX1R antag-2: -30; TAAR1 agonist: 8; CHO parental Ca: -14; TAAR1 antagonist: -11; OX1R HTRF conf: 46; CHO-K1 HTRF cnt: 49*

How did O=C(CSc1nc2ccccc2c2nc3ccccc3n12)NCc1ccco1 do in these assays?
GPR7 antagonist: -9; OX1R antag-1: 81*; OX1R antag-2: -4; TAAR1 agonist: 10; CHO parental Ca: -17; TAAR1 antagonist: -3; OX1R HTRF conf: 62*; CHO-K1 HTRF cnt: 5

What do the screens show for `CCN(CC)c1ccc(N=Nc2ncn[nH]2)cc1`?
GPR7 antagonist: -10; OX1R antag-1: 139*; OX1R antag-2: -20; TAAR1 agonist: -1; CHO parental Ca: -1; TAAR1 antagonist: 15; OX1R HTRF conf: 35; CHO-K1 HTRF cnt: 56*

Results for O=C(CSc1ccccn1)Nc1nonc1[N+](=O)[O-] ?
GPR7 antagonist: 17; OX1R antag-1: 41; OX1R antag-2: 6; TAAR1 agonist: 4; CHO parental Ca: -12; TAAR1 antagonist: -13

How did N=c1c(C(=O)NCc2ccco2)cc2c(=O)n3ccccc3nc2n1CCc1ccccc1 do in these assays?
GPR7 antagonist: -11; OX1R antag-1: 114*; OX1R antag-2: -32; TAAR1 agonist: 8; CHO parental Ca: -28; TAAR1 antagonist: -17; OX1R HTRF conf: 51; CHO-K1 HTRF cnt: 42*

Results for Cn1c(SCC(=O)N/N=C/c2cc([N+](=O)[O-])ccc2O)nnc1-c1ccccc1 ?
GPR7 antagonist: 6; OX1R antag-1: 1; OX1R antag-2: -14; TAAR1 agonist: 0; CHO parental Ca: -19; TAAR1 antagonist: -13

Results for CC(C)(C)S(=O)(=O)N1C[C@@H]2CC(=O)C=C2[C@H]1CCO ?
TAAR1 agonist: 2; TAAR1 antagonist: -23

Screening results as filed in PubChem BioAssay.
